Most compounds without a hit are left out; they make up all but 3.5% or so of the library.
FN deposit inh: fibronectin deposition inhibition; AH1F fibroblasts, Alexa488-fibronectin deposition fluorescence, overnight; inhibition, % at 12.6 µM; hit rate 0.086% among 350,000; AID 743247;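 active = mean inhibition across replicates of 30% or more, regardless of how many single replicates reach that level; inconclusive = mean under 30% yet at least half of replicates reach 30%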
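Material: AH1F fibroblast monolayer depositing Alexa488-labelled fibronectin into matrix | Input: 10000 AH1F cells/well | Medium: DMEM plus 2% serum, read in PBS | Reagent: Alexa488-fibronectin, 24 nM final in well | Compound dosing: One dose per compound, pinned | Schedule: 1 h adhesion, overnight exposure | Measured by: Fluorescence at 485 nm excitation, 525 nm emission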
PGC1a acetyl inh: lowers PGC1a acetylation signal in U2OS cells. AlphaScreen anti-acetyl-lysine; with virally co-expressed GCN5 acetyltransferase. inhibition, % at 15.6 µM. hit rate 0.17% among 350,000. AID 651687;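 active = every replicate shows inhibition of at least 40%; inconclusive = mean inhibition at least 40% but some replicate below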
Ecoli rRNA inh: selective bacterial rRNA inhibition in E. coli | E. coli WT GFP vs humanized-ribosome RFP mutants, fluorescence, 24 h; hits give low values; DMSO median 0, no signal -100 | GFP signal change (wild-type ribosome), % (test concentration not listed) | hit rate 1.6% among 350,000;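 active = significant combined selectivity score with lowered wild-type GFP, culture density cut under 30%, mutant RFP and density less affected; inactive = any of these conditions unmet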
DENV2 CPE: protects cells from dengue virus 2 cytopathic effect; DENV2-infected cells, cytopathic effect rescue, plate reader; CPE inhibition, % at 9.99 µM; hit rate 1.7% among 350,000; in the data active = CPE inhibition above about 20%, passing the limit was not always enough; inconclusive = no clear call, values can overlap the other calls; tested in BHK-21 cells
HIV Env fusion: inhibitors of HIV Env-mediated cell fusion; HeLa-JRFL Env/CEM21 cell fusion, luciferase; hit rate 1.1% among 360,000; AID 651610; inhibition, % at 12.3 µM;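 active = mean replicate inhibition score of at least 50 and every replicate individually at or above 50; inconclusive = only one of the two criteria met; inactive = mean below 50 and not all replicates reaching 50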
PglD DTNB: inhibitors of Campylobacter jejuni PglD acetyltransferase; inhibition, % at 12.5 µM; hit rate 0.098% among 360,000; purified PglD enzyme, DTNB colorimetric CoA detection; in the data active = inhibition above about 16%, passing the limit was not always enough; inconclusive = no clear call, values can overlap the other calls
A number is an active result; – = inactive; ? = inconclusive; · = no result shown; ! = not active in a repeat.

SMILES	FN deposit inh	PGC1a acetyl inh	Ecoli rRNA inh	DENV2 CPE	HIV Env fusion	PglD DTNB
C[C@@H]1CN([C@H](C)CO)C(=O)c2cc(NC(=O)Nc3ccc(F)cc3)ccc2O[C@H]1CN(C)Cc1ccc2c(c1)OCO2	–	–	–	–	·	–
CCC1(O)C(=O)OCc2c1cc1n(c2=O)Cc2cc3c(N)cccc3nc2-1 (stereo not given)	–	–	–	–	68	·
Cc1ccc(CN(C)c2ccc(S(=O)(=O)N3CCCC3)cn2)cc1	–	–	–	25	–	–
CCCNC(=O)c1ccc(N2CCC3(CC2)CC(c2ccccc2)=NO3)c([N+](=O)[O-])c1	–	·	–	–	–	–
O=C(NCc1ccccc1)C(c1ccc(C(F)(F)F)cc1)n1c(=O)c(-c2cc3ccccc3[nH]2)nc2ccccc21 (stereo not given)	–	·	–	38	–	·
O=C(C[C@@H]1C[C@H]2c3cc(NS(=O)(=O)c4ccccc4)ccc3O[C@H]2[C@@H](CO)O1)NCC1CC1	–	–	–	–	–	–
Cc1ccc(NC(=O)C2CCN(S(=O)(=O)c3cnc[nH]3)CC2)cc1C	·	–	·	·	·	–
CCOC(=O)[C@]12CCC=C1N(Cc1ccc3c(c1)OCO3)C(=O)[C@H](CC(=O)NCC13CC4CC(CC(C4)C1)C3)C2	·	·	–	·	77.3	·
CCC(=O)Nc1ccc2c(c1)C(=O)N(C)C[C@@H](OC)[C@@H](C)CN(C(=O)COC)[C@@H](C)CO2	–	–	–	–	·	–
O=C(c1cccnc1)N1CC2(C1)[C@H](c1ccccc1)[C@@H](CO)N2Cc1ccccc1	–	–	–	108.0	·	·
O=C1[C@H]2[C@@H](c3ccc(F)cc3)N3C(=O)N(c4cccc(F)c4)C(=O)[C@@]3(Cc3ccc(Cl)cc3)[C@H]2C(=O)N1C1CCCCC1	–	–	–	23.8	–	–
CCOc1ccc(/C=C2\SC(=S)N(NS(=O)(=O)c3ccc(C)cc3)C2=O)cc1OC	–	–	-24	–	–	–
COc1ccc(N2C(=O)CC(Cc3ccccc3)C2=O)cc1 (stereo not given)	–	–	·	·	–	–
Cc1ccc2cc(CN(Cc3cccs3)Cc3nnnn3CC3CCCO3)c(=O)[nH]c2c1 (stereo not given)	·	–	-28.9	–	·	–
COc1ccc(S(=O)(=O)N(C)C[C@H]2Oc3ncc(/C=C/c4ccccc4)cc3C(=O)N([C@@H](C)CO)C[C@@H]2C)cc1	–	–	–	–	–	–
C[C@H]1CCCCO[C@H](CN(C)S(C)(=O)=O)[C@@H](C)CN([C@@H](C)CO)C(=O)c2cc(N(C)C)ccc2O1	·	–	–	·	–	·
C[C@@H]1CN([C@@H](C)CO)C(=O)Cc2cc(NC(=O)Cc3ccccc3)ccc2O[C@@H]1CN(C)Cc1ccc(C(=O)Nc2ccccc2N)cc1	·	–	–	–	–	–
COC(=O)N(C)C[C@@H]1OCc2ccccc2-c2c(n(C)c3ccccc23)C(=O)N([C@H](C)CO)C[C@@H]1C	–	–	–	–	66.3!	–
C[C@H](CO)N1C[C@H](C)[C@@H](CN(C)C(=O)Nc2cccc3ccccc23)OCCCC[C@H](C)Oc2ccc(NC(=O)Nc3cccc4ccccc34)cc2C1=O	–	–	–	–	–	–
O=C1c2ccccc2C(c2nnnn2-c2ccc3c(c2)OCCO3)N1CCc1ccc(O)cc1 (stereo not given)	–	·	–	–	–	·
CCCc1ccc(C(O)c2ncc(-c3cccc(F)c3)[nH]2)cc1 (stereo not given)	–	42.6	–	–	–	–
O=C(c1ccc(N2CCCCC2)c([N+](=O)[O-])c1)N1CCN(S(=O)(=O)c2ccccc2)CC1	–	·	–	–	–	·
Cc1ccc(S(=O)(=O)N2CC3(C)CN(S(=O)(=O)c4ccc(C)cc4)CC(C)(C2)C3=O)cc1	34	–	·	·	–	–
C[C@@H]1CCCCO[C@H](CN(C)C(=O)Nc2ccc3c(c2)OCO3)[C@H](C)CN([C@@H](C)CO)C(=O)c2cc(N(C)C)ccc2O1	·	–	–	–	–	–
COc1cccc(C#Cc2cnc3c(c2)C(=O)N([C@H](C)CO)C[C@H](C)[C@H](CN(C)C(C)=O)O3)c1	–	–	–	–	–	–
SMILES	FN deposit inh	PGC1a acetyl inh	Ecoli rRNA inh	DENV2 CPE	HIV Env fusion	PglD DTNB
C[C@H](CO)N1C[C@H](C)[C@@H](CN(C)Cc2ccc(Cl)c(Cl)c2)OCCCC[C@H](C)Oc2ccc(NS(=O)(=O)c3ccccc3)cc2C1=O	·	–	–	–	–	–
CCC(=O)Nc1ccc2c(c1)C(=O)N(C)[C@@H]1CC[C@H](CC(=O)NCC3CC3)O[C@H]1CO2	–	–	–	?	–	–
N#C[C@H]1[C@@H](c2ccc(C#Cc3ccccc3F)cc2)[C@@H](CO)N1C(=O)C1CC1	–	–	–	–	–	–
CN(C)C(=O)c1cccc(-c2ccccc2[C@H]2[C@@H](C#N)N(C(=O)C3CC3)[C@@H]2CO)c1	–	–	–	69	·	·
O=C(Nc1nc(-c2ccccc2)cs1)C1CCCN(S(=O)(=O)c2ccccc2)C1 (stereo not given)	–	–	·	·	96.6	–
Cc1ccc(S(=O)(=O)Nc2ccccc2CNc2ccccn2)cc1	–	·	-28.4	–	–	·
CCOC(=O)CN(C(=O)CSc1nnc(COc2ccc(OC)cc2)n1CC)c1ccccc1	–	–	-27	·	–	–
CCOC(=O)N1CCN(C(=O)COc2cccc3c2CCN(Cc2ccc(F)cc2)C3=O)CC1	–	–	·	·	57	–
COc1ccc(NC(=O)N(C)C[C@@H]2OCCCC[C@H](C)Oc3ccc(N(C)C)cc3C(=O)N([C@@H](C)CO)C[C@@H]2C)cc1	·	–	–	–	–	–
COc1ccc2c3c([nH]c2c1)[C@@H](CO)N(C(C)=O)CC31CCN(C(=O)Nc2c(C)noc2C)CC1	·	–	–	21	·	·
O=S(=O)(c1ccccc1)N1C[C@@H]2[C@H](c3ccccc31)[C@H](CO)N2Cc1ccccc1	·	–	-25.4	–	·	–
CC(C)(C)n1nnnc1C(c1ccc(C(F)(F)F)cc1)N(Cc1ccc(F)cc1)Cc1ccco1 (stereo not given)	·	–	·	·	·	–
CO[C@@H]1CN(C)C(=O)c2cc(NC(=O)C3CCCCC3)ccc2OC[C@@H](C)N(C)C[C@@H]1C	·	·	–	–	·	–
CC=Cc1ccc2n(c1=O)C[C@@H]1[C@@H](CO)[C@H](C(=O)N3CCCCC3)[C@H]2N1C(=O)C1CC1 (mixture of isomers)	·	·	–	–	·	–
C[C@H]1CCCCO[C@@H](CN(C)Cc2ccc(C(=O)O)cc2)[C@@H](C)CN([C@@H](C)CO)C(=O)c2cc(NC(=O)NC3CCCCC3)ccc2O1	·	–	–	–	–	–
N#C[C@H]1[C@H](c2ccc(C3=CCCCC3)cc2)[C@H](CO)N1C(=O)CN1CCOCC1	–	–	–	?	–	–
C[C@@H]1CN([C@@H](C)CO)C(=O)c2cc(NC(=O)Cn3cnnn3)ccc2O[C@@H]1CN(C)Cc1ccc2c(c1)OCO2	·	–	–	–	·	–
Cc1nn(C)cc1NC(=O)C[C@H]1CC[C@H]2[C@H](COc3ccc(NC(=O)C4CCC4)cc3C(=O)N2C)O1	–	–	–	·	–	·
COCCNC(=O)[C@H]1[C@H](CO)[C@H]2Cn3c(ccc(C4=CCCCC4)c3=O)[C@@H]1N2C(=O)C1CC1	·	·	–	–	·	–
CCCNC(=O)N1[C@H](CO)[C@@H](c2ccc(-c3cccc(OC)c3)cc2)[C@@H]1C#N	–	–	–	·	–	–
Cc1ccc(Cn2ncc3c(N4CCN(C)CC4)ncnc32)cc1	–	·	–	–	–	·

From PubChem
